The source made the active and inactive calls. The calls are words filed in the database; no cut-off is given here.
Columns and labels:
293T/ACE2 [1] = test: Inhibition of Spike protein subunit S in SARS-CoV-2 pseudovirus assessed as inhibition of infection in human 293T/ACE2 cells by measuring decrease in luciferase activity at 0.000001 to 100 uM pretreated for 1 hr; format: cell-based; details: Severe acute respiratory syndrome coronavirus 2, dose lower 1e-06 µM, dose upper 100.0 µM
Procedure, shortened: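 The pseudovirus was HIV-1-based, bought ready-made, and carried S protein with luciferase and GFP reporters. It was pre-mixed with serially diluted peptides (1 pM–100 μM) for 1 h at 37 °C, then added to 293T-ACE2⁺ cells for 1 h. Medium was then replaced, followed by 47 h further culture. Infection rate was derived from luciferase activity.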

[2] = Binding affinity to the recombinant SARS-Cov-2 Spike protein subunit S1 by QCM-D measurement; parameters: species or system Severe acute respiratory syndrome coronavirus 2
Procedure, shortened: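 Peptides were thiolated and coated onto 5 MHz gold QCM-D sensors for 30 min at room temperature. Recombinant S1 protein then flowed over as mobile phase at 300 μL/min, 37 °C, in PBS. Kd came from nonlinear regression of saturated binding mass (Δm) against […] (nM).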

293T/ACE2 [3] = test: Inhibition of recombinant SARS-Cov-2 Spike protein subunit S1 binding to human 293T/ACE2 cells preincubated for 1 hr by Western blot analysis; format: cell-based; details: Severe acute respiratory syndrome coronavirus 2
Procedure, shortened: (§1)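 Recombinant S1 protein was preincubated with peptides for 1 h at 37 °C, then added to A549 or 293T-ACE2⁺ cells for 1 h. Cells were washed, lysed in RIPA with PMSF and phosphatase inhibitor, and equal protein was run on SDS-PAGE. Blots on PVDF were probed with anti-S1 rabbit pAb, with ACTB as loading reference, and detected by chemiluminescence.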

A549 [4] = test: Cytotoxicity against human A549 cells assessed as cell viability at 0.001 to 100 uM measured after 48 hrs using CCK-8 assay; format: cell-based; details: a549, 48 h, dose 0.001-100 µM
Procedure, shortened: (§2)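 A549 cells were grown in McCoy-5A with 10% FBS. They were exposed to peptides at 1 nM–100 μM (tenfold steps) for 48 h, with medium alone as control. After a PBS wash, CCK-8 was added and incubated at 37 °C. OD was read at 450/630 nm and normalised to control, n = 3.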

293T/ACE2 [5] = test: Cytotoxicity against human 293T/ACE2 cells assessed as cell viability at 0.001 to 100 uM measured after 48 hrs using CCK-8 assay; format: functional, cell-based; details: dose 0.001-100 µM
Procedure, shortened: as §2, with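 “293T-ACE2⁺” for “A549”, “high-glucose DMEM” for “McCoy-5A”, “FBS and 500 μg/mL hygromycin.” for “FBS.”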

293T/ACE2 [6] = test: Inhibition of Spike protein subunit S in SARS-CoV-2 pseudovirus assessed as inhibition of infection in human 293T/ACE2 cells by measuring decrease in fluorescence intensity at 0.000001 to 100 uM pretreated for 1 hr; format: cell-based; details: Severe acute respiratory syndrome coronavirus 2, dose lower 1e-06 µM, dose upper 100.0 µM
Procedure, shortened: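 A bought-in HIV-1-based S-pseudotyped reporter virus expressing GFP was preincubated with serially diluted peptides for 1 h at 37 °C. It was then applied to 293T-ACE2⁺ cells for 1 h and replaced with fresh medium, followed by 47 h more culture. Cellular GFP fluorescence intensity was observed.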

A549 [7] = test: Inhibition of recombinant SARS-Cov-2 Spike protein subunit S1 binding to human A549 cells preincubated for 1 hr by Western blot analysis; format: cell-based; details: Severe acute respiratory syndrome coronavirus 2; procedure, shortened: as §1

| Substance | inhibition (293T/ACE2 [1]) | Kd [2] [µM] | inhibition (293T/ACE2 [3]) | Activity (A549 [4]) | Activity (293T/ACE2 [5]) | inhibition (293T/ACE2 [6]) | inhibition (A549 [7]) |
| --- | --- | --- | --- | --- | --- | --- | --- |
| H-GDRIARTTRAVDRPQTLRR-OH | Active | 0.0769 | Active | Non-Toxic | Not toxic | Active | Active |
| H-GDLFDDSNLDPFRDRISTRR-OH | Active | 0.0375 | Active | Non-Toxic | Not toxic | Active | Active |
| H-GDGVYYPRDVFDSSVLDSTQR-OH | Active | 0.0056 | Active | Non-Toxic | Not toxic | Active | Active |

Source: ChEMBL document CHEMBL5029161, “Synthetic Neutralizing Peptides Inhibit the Host Cell Binding of Spike Protein and Block Infection of SARS-CoV-2” (J Med Chem, 2021)
